In ChEMBL document CHEMBL1139364, “Codrugs linking L-dopa and sulfur-containing antioxidants: new pharmacological tools against Parkinson's disease” (J Med Chem, 2009):
Values after ≈ are worked out from the molar mass of the structure shown. Active and inactive are the calls of the source. No cut-off for these calls is given here. Where a SMILES comes first, the peptide text is derived from it. [ ]: non-standard residue; d: D form. Dopa = N[C@@H](Cc1ccc(O)c(O)c1)C(=O)O

Key:
[1] = Antioxidant activity against lucigenin-induced super oxide radicals by chemiluminescence assay; format: functional
In short: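 Chemiluminescence assay; superoxide anions generated by xanthine/xanthine oxidase system, signal amplified with lucigenin.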

[2] = Stability assessed as half life in hydrochloric acid buffer at pH 1.3; format: physicochemical
In short: (§1)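 Incubation at 37 °C in simulated gastric fluid (pH 1.3) or isotonic sodium phosphate buffer (pH 7.4); loss of parent monitored by HPLC UV-DAD; pseudo-first-order rate constants from slope of log residual compound vs time, giving half-life.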

[3] = Solubility at 50 mg in phosphate buffer at pH 7.4; format: physicochemical
In short: (§2)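 Solubility in water and in buffers at pH 1.3, 5.0 and 7.4 via shake-flask approach; concentration determined by HPLC with UV diode-array detection.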

[4] = Solubility at 50 mg in phosphate buffer at pH 5.0; format: physicochemical; in short: as §2
[5] = Solubility in water; format: physicochemical; in short: as §2
[6] = Solubility at 50 mg in phosphate buffer at pH 1.3; format: physicochemical; in short: as §2
[7] = Lipophilicity, log P pf the compound at pH 7.4 by saturated shake-flask method; format: physicochemical; conditions: buffer
In short: (§3)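 Partition between n-octanol and phosphate buffer pH 7.4 by saturated shake-flask method; compound concentration in phases measured by HPLC with UV diode-array detection.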

[8] = Partition coefficient, log K pf the compound; format: physicochemical; conditions: octanol/water; in short: as §3
[9] = Stability assessed as half life in isotonic sodium phosphate buffer at pH 7.4; format: physicochemical; in short: as §1
[10] = Stability in rat plasma assessed as half life; format: ADME, cell-free
In short: (§4)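 Conversion to L-dopa at 37 °C in rat or human plasma diluted to 80% with isotonic sodium phosphate buffer pH 7.4; residual compound followed over time; pseudo-first-order constants from log residual vs time slope, giving half-life.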

[11] = Stability in human plasma assessed as half life; format: ADME, cell-free; in short: as §4
[12] = Antioxidant activity against luminol-induced peroxide radicals by chemiluminescence assay; format: functional
In short: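 Chemiluminescence assay with luminol used to measure hydrogen peroxide level.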

Rattus norvegicus [13] = assay: Tmax in Sprague-Dawley rat assessed as L-dopa level at 0.332 mmol/kg, po; format: ADME, organism-based; conditions: in vivo
In short: (§5)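 Male Sprague–Dawley rats dosed orally at 0.332 mmol/kg; plasma L-dopa followed over time; noncompartmental parameters (Cmax, Tmax, AUC, AUMC, MRT) derived from plasma concentration profiles; data mean ± SE.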

Rattus norvegicus [14] = assay: Cmax in Sprague-Dawley rat assessed as L-dopa level at 0.332 mmol/kg, po; format: ADME, organism-based; set-up: dose 0.332 mmol/kg, route oral; conditions: in vivo; in short: as §5
Rattus norvegicus [15] = assay: AUC in Sprague-Dawley rat assessed as L-dopa level at 0.332 mmol/kg, po; format: ADME, organism-based, Plasma; conditions: in vivo; in short: as §5
Rattus norvegicus [16] = assay: AUMC in Sprague-Dawley rat assessed as L-dopa level at 0.332 mmol/kg, po; format: ADME, organism-based; conditions: in vivo; in short: as §5
Rattus norvegicus [17] = assay: Mean residence time in Sprague-Dawley rat assessed as L-dopa level at 0.332 mmol/kg, po; format: ADME, organism-based; conditions: in vivo; in short: as §5
Rattus norvegicus [18] = assay: Effect on behavioral changes in icv dosed Wistar rat assessed as decrease in rearing episodes after 1.5 hrs by open-field studies compared to L-dopa; format: functional, organism-based
Rattus norvegicus [19] = assay: Effect on behavioral changes in icv dosed Wistar rat assessed as anxiety-like behavior by open-field studies; format: functional, organism-based
Rattus norvegicus [20] = assay: Effect on behavioral changes in po dosed Wistar rat assessed as decrease in grooming activity after 1.5 hrs by open-field studies compared to L-dopa
Rattus norvegicus [21] = assay: Effect on behavioral changes in po dosed Wistar rat assessed as decrease in spontaneous locomotory activity after 1.5 hrs by open-field studies compared to L-dopa
[22] = Plasma concentration in Sprague-Dawley rat after 8 hrs; format: ADME, organism-based
In short: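 Male Sprague–Dawley rats given 0.332 mmol/kg orally; plasma L-dopa measured over time, including at 8 h; mean ± SE.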

Rattus norvegicus [23] = assay: Antiparkinson activity in Wistar rat striatum assessed as L-dopa levels per mg of tissue at 1 umol/kg, icv after 1 week; format: functional
In short: (§6)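 Rats dosed icv for 1 week at 1 µmol/kg; striatal L-dopa and dopamine quantified by HPLC with electrochemical detection; three experiments, mean with standard error.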

Rattus norvegicus [24] = assay: Antiparkinson activity in Wistar rat striatum assessed as dopamine levels per mg of tissue at 1 umol/kg, icv after 1 week; format: functional; in short: as §6
Rattus norvegicus [25] = assay: Sedative activity in icv dosed Wistar rat assessed as reduction of explorative activity; format: functional, organism-based
Rattus norvegicus [26] = assay: Effect on behavioral changes in icv dosed Wistar rat assessed as increase in spontaneous locomotory activity after 3 days by open-field studies; format: functional, organism-based
Rattus norvegicus [27] = assay: Effect on behavioral changes in icv dosed Wistar rat assessed as increase in grooming activity after 3 days by open-field studies; format: functional, organism-based
Rattus norvegicus [28] = assay: Effect on behavioral changes in icv dosed Wistar rat assessed as increase in rearing episodes after 3 days by open-field studies; format: functional, organism-based
Rattus norvegicus [29] = assay: Antiparkinson activity in po dosed rat striatum assessed as L-dopa levels per mg of tissue after 6 hrs

SMILES | half-life [2] [days] | solubility [3] [µg/mL] | solubility [4] [µg/mL] | solubility [5] [µg/mL] | solubility [6] [µg/mL] | log K [8] | half-life [9] [min] | half-life [10] [min] | half-life [11] [min] | Tmax (Rattus norvegicus [13]) [h] | Cmax (Rattus norvegicus [14]) [µg/mL] | AUC (Rattus norvegicus [15]) [ug/hr.ml] | AUMC (Rattus norvegicus [16]) [ug/ml.hr'2] | MRT (Rattus norvegicus [17]) [h] | Activity [1] | Activity [12] | Activity (Rattus norvegicus [18]) | Activity (Rattus norvegicus [19]) | Activity (Rattus norvegicus [20]) | Activity (Rattus norvegicus [21]) | also measured
COC(=O)[C@H](Cc1ccc(O)c(O)c1)NC(=O)[C@H](CS)NC(=O)[C@@H](CS)NC(C)=O | 12.2 | 9.08 (≈ 19.8 µM) | 15.1 (≈ 32.7 µM) | 15 (≈ 32.6 µM) | 20 (≈ 43.5 µM) | -0.11 | 2910 | 55.8 | 203 | 1.55 | 16.31 | 432.2 | 3608.38 | 8.35 | Active | Active | Active | Active | Active | Active | logD [7]: -0.14
COC(=O)[C@H](Cc1ccc(O)c(O)c1)NC(=O)[C@H](CS)NC(=O)C(C)(C)S | 12.2 | 13.5 (≈ 32.3 µM) | 3.82 (≈ 9.17 µM) | 14.3 (≈ 34.4 µM) | 7.07 (≈ 17 µM) | 0.2 | 1280 | 69.6 | 90 | 6.04 | 17.41 | 493.29 | 4056.32 | 8.22 | Active | Active | Active | Active | Active | Active | logD [7]: 0.92
COC(=O)[C@H](Cc1ccc(O)c(O)c1)NC(=O)[C@H](CS)NC(C)=O (Ac-Cys-[Dopa]-OMe) | 12.5 | 201 (≈ 563 µM) | 228 (≈ 639 µM) | 210 (≈ 590 µM) | 208 (≈ 584 µM) | -0.3 | 2770 | 46.8 | 69.6 | 4.05 | 6.91 | 179.06 | 1673.2 | 9.34 | Active | Active | Active | – | Active | Active | –
COC(=O)[C@H](Cc1ccc(O)c(O)c1)NC(=O)[C@H](CCSC)NC(C)=O (Ac-Met-[Dopa]-OMe) | 12.3 | 174 (≈ 453 µM) | 237 (≈ 618 µM) | 101 (≈ 262 µM) | 154 (≈ 401 µM) | -0.22 | 1810 | 115 | 315 | 4.22 | 62.87 | 1624.91 | 12319.3 | 7.58 | Active | Active | Active | Active | Active | Active | logD [7]: 0.38; concentration at 8 h [22]: 53 µg/mL; Activity (Rattus norvegicus [23]): 4.03 pmol/mg; Activity (Rattus norvegicus [24]): 0.09 pmol/mg; Activity (Rattus norvegicus [25]): Active; Activity (Rattus norvegicus [26]): Active; Activity (Rattus norvegicus [27]): Active; Activity (Rattus norvegicus [28]): Active; Activity (Rattus norvegicus [29]): 18 pmol/mg
N[C@@H](Cc1ccc(O)c(O)c1)C(=O)O [LEVODOPA] | – | – | – | – | – | – | – | – | – | 1.03 | 5.63 | 117.73 | 1053.92 | 8.95 | – | – | – | – | – | – | Activity (Rattus norvegicus [23]): 3.36 pmol/mg; Activity (Rattus norvegicus [24]): 0.07 pmol/mg

Further lines, with some results ahead:

half-life [2] [days] | solubility [3] [µg/mL] | solubility [4] [µg/mL] | solubility [5] [µg/mL] | solubility [6] [µg/mL] | log K [8] | half-life [9] [min] | half-life [10] [min] | half-life [11] [min] | Tmax (Rattus norvegicus [13]) [h] | Cmax (Rattus norvegicus [14]) [µg/mL] | AUC (Rattus norvegicus [15]) [ug/hr.ml] | AUMC (Rattus norvegicus [16]) [ug/ml.hr'2] | MRT (Rattus norvegicus [17]) [h] | SMILES | Activity [1] | Activity [12] | Activity (Rattus norvegicus [18]) | Activity (Rattus norvegicus [19]) | Activity (Rattus norvegicus [20]) | Activity (Rattus norvegicus [21]) | also measured
12.1 | 159 (≈ 447 µM) | 152 (≈ 426 µM) | 154 (≈ 431 µM) | 147 (≈ 414 µM) | -0.26 | 2880 | 36.6 | 65.4 | 4.11 | 6.19 | 110.62 | 1053.36 | 9.52 | COC(=O)[C@H](CS)NC(=O)[C@H](Cc1ccc(O)c(O)c1)NC(C)=O (Ac-[Dopa]-Cys-OMe) | Active | Active | Active | Active | Active | Active | –
12.2 | 101 (≈ 262 µM) | 247 (≈ 642 µM) | 103 (≈ 268 µM) | 256 (≈ 665 µM) | -0.25 | 1610 | 93 | 263 | 2.25 | 51.07 | 984.01 | 6844.84 | 6.96 | COC(=O)[C@H](CCSC)NC(=O)[C@H](Cc1ccc(O)c(O)c1)NC(C)=O (Ac-[Dopa]-Met-OMe) | Active | Active | Active | Active | Active | Active | logD [7]: -0.19; Activity (Rattus norvegicus [23]): 2.13 pmol/mg; Activity (Rattus norvegicus [24]): 0.22 pmol/mg; Activity (Rattus norvegicus [25]): Active; Activity (Rattus norvegicus [26]): Active; Activity (Rattus norvegicus [27]): Active; Activity (Rattus norvegicus [28]): Active; Activity (Rattus norvegicus [29]): 8 pmol/mg
